# A selection: hits, their analogues and other compounds. The true share with any hit is near 1%.
# PvdQ inh = blocks Pseudomonas aeruginosa PvdQ acylase activity. inhibition, % at 10 µM. purified PvdQ acylase, fluorescence plate reader. AID 488965. 340,000 compounds, 0.063% hits; in the data active means inhibition above about 30%, passing the limit was not always enough;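 further: 0% = vehicle neutral wells and 100% = reference inhibitor wells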
# RAD54 branch = RAD54 (human) branch migration inhibition; Q92698; 360,000 compounds, 0.14% hits; AID 602329; RAD54 Holliday junction branch migration, FAM/BHQ fluorescence; inhibition, % at 10.4 µM;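 active means mean normalized replicate activity at least 40 and at least half of replicates scoring 40 or more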;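 further: 0% = median of neutral control wells and 100% = median of positive control wells; inhibitors cause a drop in the FAM fluorescence signal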
# Target sequence (Q92698 whole entry, looked up): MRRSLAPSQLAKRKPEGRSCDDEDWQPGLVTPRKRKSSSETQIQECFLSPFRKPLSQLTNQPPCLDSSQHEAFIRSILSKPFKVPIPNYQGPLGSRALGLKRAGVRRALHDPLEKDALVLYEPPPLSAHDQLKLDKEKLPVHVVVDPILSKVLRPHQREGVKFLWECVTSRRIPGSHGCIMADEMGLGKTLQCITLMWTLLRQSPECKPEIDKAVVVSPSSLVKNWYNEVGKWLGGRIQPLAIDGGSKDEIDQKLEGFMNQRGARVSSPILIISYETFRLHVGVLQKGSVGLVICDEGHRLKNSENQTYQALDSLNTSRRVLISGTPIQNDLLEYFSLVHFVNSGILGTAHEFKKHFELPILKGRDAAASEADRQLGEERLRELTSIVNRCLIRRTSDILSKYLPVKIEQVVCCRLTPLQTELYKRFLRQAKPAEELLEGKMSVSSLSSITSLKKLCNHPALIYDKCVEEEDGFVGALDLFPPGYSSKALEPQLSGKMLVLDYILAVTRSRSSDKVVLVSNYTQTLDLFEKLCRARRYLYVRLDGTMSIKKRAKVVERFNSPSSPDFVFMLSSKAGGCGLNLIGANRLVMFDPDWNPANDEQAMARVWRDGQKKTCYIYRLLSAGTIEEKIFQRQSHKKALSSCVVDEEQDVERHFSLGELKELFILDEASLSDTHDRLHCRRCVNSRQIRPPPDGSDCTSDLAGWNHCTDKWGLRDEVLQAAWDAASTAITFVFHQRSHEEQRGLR
# FID counter = counter-screen for HCV NS3 helicase inhibitors: DNA intercalator displacement | 290,000 compounds, 0.17% hits | inhibition, % at 7.9 µM | DNA fluorescent intercalator displacement, fluorescence; in the data active means inhibition above about 37%;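 further: 0% = vehicle and 100% = reference compound; higher means more ethidium bromide displaced from hairpin DNA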
# VIM-2 inh = inhibitors of Pseudomonas aeruginosa VIM-2 metallo-beta-lactamase; purified VIM-2, nitrocefin hydrolysis, epi-absorbance fluorescence; inhibition, % at 5.6 µM; 290,000 compounds, 0.89% hits;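 active means inhibition above the mean of all tested compounds plus 3 SD, cutoff set per screening run, cut at about 7.5% in these data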;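 further: red hydrolysis product quenches plate fluorescence so inhibitors raise well fluorescence; 0% = enzyme with DMSO and 100% = DMSO without enzyme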
# IMP-1 inh = inhibitors of Pseudomonas aeruginosa IMP-1 metallo-beta-lactamase; purified IMP-1, nitrocefin hydrolysis, epi-absorbance fluorescence; inhibition, % at 5.6 µM; 290,000 compounds, 0.45% hits;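 active means inhibition above the mean plus 3 SD of all compounds in the same screening run, cut at about 4.5% in these data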;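 further: 0% = IMP-1 with DMSO and 100% = DMSO wells lacking enzyme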
#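 System – purified recombinant IMP-1 beta-lactamase · Input – IMP-1 dispensed at 0.2 nM · Timing – 15 min preincubation plus 25 min reaction at 25 °C · Signal – Epi-absorbance fluorescence, 480 nm excitation, 530 nm emission · Measure – percent IMP-1 inhibition derived from blank-referenced optical density · Controls – Enzyme-plus-DMSO low control, enzyme-free DMSO high control · Replication – singlicate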
# * marks the source's active call; other numbers are inactive results; . = no result given.
SMILES,PvdQ inh,RAD54 branch,FID counter,VIM-2 inh,IMP-1 inh
C[C@H]1CN([C@@H](C)CO)C(=O)c2cc(C#CC3CCCCC3)cnc2O[C@H]1CN(C)Cc1cccnc1,.,7.5,.,.,.
Cc1ccc(-n2c(-c3cn(C)nc3C)n[nH]c2=S)cc1,.,.,-9.2,8.9*,-4.8
COc1ccc(C(=O)Nc2nnc(SCC(=O)NCc3ccco3)s2)cc1OC,14.6,0.7,-7.8,-0.6,-2.8
COc1ccc2nc(C)cc(N/N=C/c3cccc(OC)c3O)c2c1,-4.1,108.1*,6.8,1.6,-3.0
C[C@H](CO)N1C[C@H](C)[C@@H](CN(C)S(=O)(=O)c2ccc(F)cc2)OCCCC[C@H](C)Oc2ccc(NC(=O)Nc3ccccc3)cc2C1=O,.,-6.0,.,.,.
CN(C)CCN(C(=O)c1ccc(C(=O)c2ccccc2)cc1)c1nc2cc3c(cc2s1)OCCO3,-15.5,-3.6,16.3,1.2,1.6
CC(C)(C)c1ccc(C(=O)Nc2cccc3c(=O)[nH][nH]c(=O)c23)cc1,3.0,0.6,5.5,-2.6,5.9*
O=C(CSc1nnc(NC(=O)c2cccc(Cl)c2)s1)NCC1CCCO1 (stereo not given),-13.1,-19.0,-13.4,8.6*,-2.1
CCN(CC)c1ccc(-c2sc(Nc3ccccc3)n[n+]2-c2ccc(F)cc2)cc1,-28.3,-11.4,-8.8,3.1,5.0*
C[C@H]1CN([C@@H](C)CO)S(=O)(=O)c2ccc(-c3ccc(F)cc3)cc2O[C@@H]1CN(C)C,.,-10.1,.,.,.
Cc1ccc(NCC(=O)c2ccc(C)cc2)cc1,-14.3,-7.7,-0.4,6.4,35.6*
CNCCCOc1ccc(C(C)(C)c2ccccc2)cc1,.,.,16.5,-2.8,-4.6
Cc1ccc(S(=O)(=O)N(C)C[C@@H]2OCCCC[C@@H](C)Oc3ccc(NC(=O)Nc4cccc5ccccc45)cc3C(=O)N([C@@H](C)CO)C[C@@H]2C)cc1,.,4.6,.,.,.
COc1cccc(-c2nn(C)c3sc(C(=O)NCc4ccc(C)o4)cc23)c1,-11.3,1.3,-10.8,-1.3,4.7*
C[C@@H]1CCCCO[C@H](CN(C)S(=O)(=O)c2ccc(Cl)cc2)[C@@H](C)CN([C@@H](C)CO)C(=O)c2cc(NC(=O)NC3CCCCC3)ccc2O1,.,-2.7,.,.,.
CC(=O)N(CCCc1ccc(C(C)(C)C)cc1)CCCN(C)C,4.9,.,38.3*,2.5,1.3
COc1ccc(NC(=O)N(C)C[C@@H]2Oc3c(NS(=O)(=O)c4ccc(F)cc4)cccc3C(=O)N([C@H](C)CO)C[C@H]2C)cc1,.,-4.2,.,.,.
O=C(NN1C(=O)C2C3c4ccccc4C(c4ccccc43)[C@@H]2C1=O)c1ccccc1 (stereo not given in full),-17.1,.,-1.1,-0.4,-0.8
COc1ccc(S(=O)(=O)N(C)C[C@@H]2Oc3ccc(NC(=O)NC(C)C)cc3CC(=O)N([C@@H](C)CO)C[C@@H]2C)cc1,.,51.3*,.,.,.
CCOc1cc(C(N)=O)cc(Br)c1OC,-6.4,-5.4,2.1,1.8,4.6*
O=C(C[C@@H]1C[C@@H]2c3cc(NC(=O)Nc4ccc(C(F)(F)F)cc4)ccc3O[C@@H]2[C@H](CO)O1)NCc1cccnc1,.,9.6,.,.,.
COc1ccc(F)c(CN2CCC(CO)(Cc3cccc(C(F)(F)F)c3)CC2)c1,-4.9,7.5,39.4*,-2.7,-2.0
Cc1cc(OCC(=O)NC2CC(C)(C)NC(C)(C)C2)c2c(C)cc(=O)oc2c1,7.3,12.4,6.9,6.0,-1.5
O=[N+]([O-])c1cc(Cc2ccccc2)cc(C=Nc2ccc(N3CCOCC3)cc2)c1O,-4.4,.,3.0,-3.8,8.8*
CC(C)C#Cc1ccc([C@@H]2[C@H](CO)N3CCCCN(C(=O)c4ccc5c(c4)OCO5)C[C@@H]23)cc1,.,-3.1,.,.,.
SMILES,PvdQ inh,RAD54 branch,FID counter,VIM-2 inh,IMP-1 inh
CC(C)c1cc(NCCCN2CCOCC2)n2c(nc3ccccc32)c1C#N,-2.1,6.9,-2.6,1.1,-1.1
Cc1noc(C)c1S(=O)(=O)N(C)C[C@@H]1OCCCC[C@@H](C)Oc2ccc(NS(=O)(=O)c3cccs3)cc2C(=O)N([C@H](C)CO)C[C@H]1C,.,-0.1,.,.,.
COc1ccc(-c2c(C)nn3c(Cl)c(C)c(C)nc23)cc1,-3.2,-2.1,-17.1,8.7*,-0.8
CO[C@@H]1CN(C)C(=O)c2cc(NS(=O)(=O)c3ccccc3)ccc2OC[C@@H](C)N(Cc2cccnc2)C[C@H]1C,.,-18.3,.,.,.
Cc1c(NC(=S)N/N=C/c2cccc(O)c2)c(=O)n(-c2ccccc2)n1C,1.7,-7.9,-7.4,10.0*,-2.3
O=S(=O)(c1ccc(F)cc1)N1CCC(N2CCCCCC2)CC1,6.0,-1.9,6.0,-0.4,-1.3
COc1ccc(/C(C#N)=C/c2cccnc2)cc1,73.8*,11.4,-11.3,-1.6,-1.1
CN(C)CCCN(C(=O)CCc1ccccc1)c1nc2ccc(F)cc2s1,-15.6,.,13.1,-3.1,-3.4
Cc1cc(Br)ccc1OCCNCc1ccccc1,7.9,2.3,37.5*,-1.6,-0.6
COc1cc(C2/C(=C(\O)c3ccc4c(c3)OCCO4)C(=O)C(=O)N2Cc2ccccc2)ccc1O (stereo not given),-2.7,5.4,-55.1,0.2,0.4
C[C@@H]1CN([C@@H](C)CO)C(=O)Cc2cc(NC(=O)Nc3cccc4ccccc34)ccc2O[C@@H]1CN(C)C(=O)Nc1ccc2c(c1)OCO2,.,-5.1,.,.,.
Cc1cc(NC(=O)Nc2ccc(F)c(Cl)c2)no1,43.8*,4.2,0.0,-2.9,-1.3
O=C(Nc1ccc(NC(=O)c2ccc(S(=O)(=O)c3ccccc3)cc2)cc1)c1ccccc1,-10.4,-1.2,46.4*,-2.7,-2.8
CC1(C)Oc2ccc3ccc(=O)oc3c2-c2cn[nH]c21,-3.6,-0.2,-18.0,8.0*,-3.8
COc1ccc(CN(C)C[C@@H]2OCCCC[C@@H](C)Oc3ccc(NC(=O)Nc4c(C)noc4C)cc3C(=O)N([C@H](C)CO)C[C@@H]2C)cc1,.,1.3,.,.,.
C[C@@H]1CN([C@@H](C)CO)C(=O)c2cc(NS(=O)(=O)c3cn(C)cn3)ccc2O[C@@H]1CN(C)S(=O)(=O)c1ccc(Cl)cc1,.,-2.6,.,.,.
O=C(C[C@@H]1CC[C@H](NC(=O)Nc2ccc3c(c2)OCO3)[C@H](CO)O1)NCc1ccc(F)cc1,.,3.2,.,.,.
CCOC(=O)c1c(CN2CCN(C)CC2)n(C)c2cc(Br)c(OC)cc12,1.0,.,30.6,7.3,-0.8
O=C(NCc1ccccc1)c1cc(-c2ccncc2)nc2ccccc12,7.9,5.3,-28.2,-3.0,-2.8
CN(C)c1ccc(/C=C/C(=O)c2cccnc2)cc1,-11.9,-226.8,-18.5,4.2,7.8*
Cc1cc(N/N=C/c2ccccc2O)c2ccccc2n1,-14.0,104.5*,23.5,6.4,0.3
Cc1cc(C)cc(NC(=O)[C@H](Cc2c[nH]c3ccccc23)NC(=O)[C@@H]2Cc3ccccc3CN2)c1,14.8,7.5,39.6*,-0.3,0.0
Cc1sc2ncn3c(C)nnc3c2c1C,-6.9,7.1,1.5,10.0*,-1.0
COc1ccc(S(=O)(=O)Nc2ccc3c(c2)C(=O)N([C@@H](C)CO)C[C@@H](C)[C@@H](CN(C)Cc2ccc(C(F)(F)F)cc2)OCCCC[C@@H](C)O3)cc1,.,-1.1,.,.,.

# Bioassay records (PubChem)
